# Screens from PubChem.
# The sample as a whole holds a higher share of hits than the screen did.
# HCT116 bCat-KO: beta-catenin-lacking colon tumor cell growth suppression | hit rate 1.5% among 140,000 | HCT116 beta-catenin knockout viability, CellTiter-Glo, 60 h; stronger effect = lower value | viability, % at 10 µM | AID 818;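 active means viability at or under a set limit, the compound median less 4 SD, cut at about 6% in these data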;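 further: 0% = Hyamine 1622 control at 20 µM and 100% = untreated cell control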
# PTEN del growth: growth suppressors of cells with PTEN tumor suppressor deletion; viability, % at 10 µM; HCT116 PTEN-null viability, CellTiter-Glo, 60 h; stronger effect = lower value; hit rate 1.2% among 140,000;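 active means viability at or below a set limit, 4 SD under the median of all tested compounds, cut at about 3.7% in these data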;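 further: PTEN knockout HCT116 line with beta catenin targeted HCT116 as companion control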
# Pyk2 oligo antag: blocks oligomerization of human Pyk2 in cells; hit rate 0.83% among 99,000; AID 1347419; Q14289; Q293 cells, Pyk2 FERM NanoBiT luminescence; stronger effect = lower value; z-score (the deposit names both 25 µM and 10 µM);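 active means Z-score of -3 or lower, scaled per plate to the spread of control and sample wells; inactive means z-score above -3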;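 further: negative z-score means lost luminescence so less FERM oligomerization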
# Target sequence (Q14289 whole entry, looked up): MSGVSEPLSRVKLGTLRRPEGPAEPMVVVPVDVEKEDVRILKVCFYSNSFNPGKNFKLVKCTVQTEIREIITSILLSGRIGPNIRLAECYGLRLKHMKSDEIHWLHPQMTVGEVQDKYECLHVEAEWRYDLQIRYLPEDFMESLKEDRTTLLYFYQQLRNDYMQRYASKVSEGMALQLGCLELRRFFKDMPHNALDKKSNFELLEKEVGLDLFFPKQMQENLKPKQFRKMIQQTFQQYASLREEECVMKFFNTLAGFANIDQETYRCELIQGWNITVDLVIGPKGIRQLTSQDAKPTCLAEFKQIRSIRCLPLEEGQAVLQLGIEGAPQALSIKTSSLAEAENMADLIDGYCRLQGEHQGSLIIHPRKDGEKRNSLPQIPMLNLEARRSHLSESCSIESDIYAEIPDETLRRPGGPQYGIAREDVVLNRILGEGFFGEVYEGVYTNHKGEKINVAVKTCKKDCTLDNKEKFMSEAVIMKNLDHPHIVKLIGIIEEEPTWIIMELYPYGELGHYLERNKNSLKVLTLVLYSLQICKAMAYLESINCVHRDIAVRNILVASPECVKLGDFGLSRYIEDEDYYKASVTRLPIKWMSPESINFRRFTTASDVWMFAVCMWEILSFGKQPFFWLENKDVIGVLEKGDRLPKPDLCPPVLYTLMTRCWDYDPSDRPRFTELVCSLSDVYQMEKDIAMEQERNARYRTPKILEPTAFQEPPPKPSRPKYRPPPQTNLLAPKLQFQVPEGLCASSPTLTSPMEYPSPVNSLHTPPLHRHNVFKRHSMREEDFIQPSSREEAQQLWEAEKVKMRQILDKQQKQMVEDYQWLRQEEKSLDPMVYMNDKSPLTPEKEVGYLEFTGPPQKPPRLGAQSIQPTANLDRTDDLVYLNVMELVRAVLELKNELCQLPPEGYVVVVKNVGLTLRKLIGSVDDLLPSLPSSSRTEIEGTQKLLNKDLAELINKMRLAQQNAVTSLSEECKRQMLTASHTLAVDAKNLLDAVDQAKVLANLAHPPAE
# HUVEC inhibit: inhibitors of human endothelial cell proliferation | HUVEC proliferation, CellTiter-Glo luminescence, 72 h; stronger effect = lower value | viability, % at 10 µM (by protocol) | hit rate 1.1% among 86,000 | AID 648;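 active means viability at or below 30%; inactive means viability above 30%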;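 further: 100% = median luminescence of DMSO-only cell control wells on each plate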
# Fibroblast inh: blocks proliferation of human lung fibroblasts. LL 47 human lung fibroblast viability, ATP luminescence; stronger effect = lower value. viability, % at 10 µM. hit rate 1.1% among 85,000. AID 719;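 active means viability at or below 50% in the single dose screen; inactive means viability above 50%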;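 further: compound exposure lasted 72 h before the ATP readout; 100% = median luminescence of untreated cell-only wells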
#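 Material: human lung fibroblast line LL 47, low passage; Evaluation: viability percentage against median untreated-cell control; Buffer or medium: 15% FBS in IMEM; Incubation: 72 h compound exposure at 37 °C after overnight plating; Dosing: 0.1% DMSO in all compound wells; Measured by: CellTiter-Glo luminescence.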
# H69AR growth 86K: blocks growth of human H69AR lung tumor cells; H69AR lung tumor viability, ATP luminescence, 72 h; stronger effect = lower value; viability, % at 10 µM; AID 598; hit rate 6% among 85,000;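 active means viability at or below 40%; inactive means viability above 40%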;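 further: multidrug resistant small cell line overexpressing MRP-1 efflux transporter; 100% = mean luminescence of untreated control wells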
# Active calls of the source: *; nt = no result given.
SMILES,HCT116 bCat-KO,PTEN del growth,Pyk2 oligo antag,HUVEC inhibit,Fibroblast inh,H69AR growth 86K
CCOC(=O)c1ccc(NC(=S)N2CCSC2c2ccc(Br)cc2)cc1 (stereo not given),69.8,67.1,nt,nt,nt,nt
Cc1ccc(Sc2nc3c(c(=O)[nH]c(=O)n3C)n2CCc2ccccc2)cc1,11.1,2.8*,nt,68.2,81.7,14.1*
O=C(N/N=C/c1cccc(C(F)(F)F)c1)C1CCN(c2ncc(C(F)(F)F)cc2Cl)CC1,4.0*,2.1*,0.55,nt,nt,nt
CCCc1cc2c(=O)c(-c3ccc4c(c3)OCCO4)coc2cc1OC(=O)c1ccco1,71.8,71.6,-3.03*,73.7,86.4,39.9*
CSc1nc(SCC(=O)NCc2ccco2)c2c3c(sc2n1)COC(C)(C)C3,31.3,39.6,-0.95,62.2,61.8,23.4*
Cc1nc(C)c2c(=O)cc(-c3ccccc3)[nH]c2n1,26.7,30.0,-0.03,56.6,60.8,30.7*
Cn1nnnc1Sc1nc(-c2cccnc2)nc2ccccc12,nt,nt,nt,86.5,11.7*,0.0*
O=C(Nc1nnc(-c2ccc3c(c2)CCCC3)o1)C1CCCCC1,43.1,59.0,nt,69.9,80.0,48.8
O=C(NCC1(c2ccccc2)CCCC1)c1ccc(Br)o1,67.7,79.2,nt,nt,nt,nt
O=Cc1c(N2CCCCCC2)nc2ccccn2c1=O,90.9,91.2,0.06,93.3,93.6,101.9
O=C(CN1N=C(c2ccccc2)CCC1=O)NCc1ccco1,94.1,105.7,nt,nt,nt,nt
COc1cc(/C=C/C(=O)CC(=O)/C=C/c2ccc(O)c(OC)c2)ccc1O,6.8,5.1,nt,22.3*,20.6*,4.3*
COc1ccc(/C=C2\N=C(SC)N(C)C2=O)cc1,100.4,94.6,-0.45,nt,nt,nt
CCN(CC(=O)Nc1ccc([N+](=O)[O-])cc1OC)CC(=O)NC(C)(C)C,100.7,101.3,0.2,nt,nt,nt
COc1ccc(OC)c(C2=NOC(C(=O)N3CCCc4ccccc43)C2)c1 (stereo not given),93.5,92.9,-1.28,98.8,105.9,86.1
COc1ccc(C2SCC(=O)N2CC23CC4CC(CC(C4)C2)C3)cc1 (stereo not given),75.1,73.3,-0.72,77.4,93.0,93.1
C=CCn1c(SCc2csc(C)n2)nc2sc3c(c2c1=O)CCCC3,66.4,73.1,-0.64,60.9,85.8,74.7
COC(=O)c1ccc(CSc2nnc(Nc3ccc(C)cc3)s2)o1,97.5,91.8,-1.05,nt,nt,nt
COc1ccc(CC(=O)Nc2ccc(C(=O)Nc3ccccc3C(=O)O)cc2)cc1OC,97.6,107.3,nt,nt,nt,nt
Cc1ccc(Nc2cc(C)nc(NCc3ccccc3)n2)cc1,1.0*,1.0*,nt,nt,nt,nt
CN(C)c1ccc(C(=O)c2ccc(N(C)C)c3ccccc23)cc1,14.7,14.0,-1.9,42.5,44.1*,35.8*
COC(=O)C1=C(C)N=c2s/c(=C/c3cccs3)c(=O)n2C1c1ccc(F)cc1 (stereo not given),72.8,62.1,-0.71,100.2,96.7,101.3
CC(=O)c1cccc(NC(=O)Cc2coc3cc4c(cc23)CCC4)c1,86.5,80.7,nt,nt,nt,nt
CCOC(=O)c1c(NC(=S)NC(=O)c2ccc(Cn3cc(Cl)cn3)o2)sc2c1CCCCC2,2.4*,5.8,-0.15,nt,nt,nt
COc1ccc(N/N=C(\C#N)C(N)=O)cc1,96.0,98.9,nt,nt,nt,nt
SMILES,HCT116 bCat-KO,PTEN del growth,Pyk2 oligo antag,HUVEC inhibit,Fibroblast inh,H69AR growth 86K
CCn1cc(C(=O)NCc2ccco2)c(=O)c2cc(S(=O)(=O)N3CC(C)CC(C)C3)ccc21 (stereo not given),48.1,69.5,-0.86,22.1*,65.7,67.6
CCN1CCN(c2cc(C)c3cc(NC(=O)c4cncc(Br)c4)ccc3n2)CC1,1.0*,1.2*,-0.35,23.4*,53.4,41.8
CCN1CCN(c2ncc(C(=O)N3CCN(c4ccccc4OC)CC3)c3ccccc23)CC1,nt,nt,0.56,93.5,105.3,88.7
Cc1ccc(/C=C(\C#N)c2nn(-c3ccccc3)c(N)c2C#N)cc1,104.2,98.4,nt,nt,nt,nt
O=C(CSc1nnc(-c2cccs2)n1-c1ccccc1)NCC1CCCO1 (stereo not given),93.8,97.8,0.49,105.5,98.0,92.2
CCC1OC23CCCCC2C(C#N)(C(=N)O3)C1(C#N)C#N (stereo not given),101.8,98.9,0.18,82.3,63.6,49.4
Cc1ccc2c(Cl)cc(Cl)c(OCC(=O)NC(=O)NCc3ccco3)c2n1,85.7,86.8,-0.04,83.0,92.9,30.1*
COc1ccc(-c2csc(N3C(=O)C4C5c6ccccc6C(c6ccccc65)C4C3=O)n2)cc1 (stereo not given),92.6,90.1,nt,nt,nt,nt
CC(=O)c1ccc(NC(=O)Nc2cccc(Cl)c2)cc1,61.4,49.7,-0.02,67.6,98.9,5.0*
C=CCn1c(=N)n(CC(=O)c2ccc(Br)s2)c2ccccc21,46.5,46.1,nt,nt,nt,nt
O=C(OCn1ncc(Br)c(Br)c1=O)c1c(F)cccc1F,1.4*,1.5*,nt,2.0*,2.0*,1.0*
COc1ccc(N(CC(=O)Nc2ccc3c(c2)OCO3)S(=O)(=O)c2ccccc2)c(OC)c1,81.7,68.5,-3.23*,74.7,95.5,80.4
N#CCCCSC1=C(C#N)C(c2ccccc2Cl)CC(=O)N1 (stereo not given),86.7,90.5,0.62,98.8,94.1,83.9
Cc1cc(CN2CCN(CCC#N)CC2)c(O)c(C2(C)CCCCC2)c1,72.7,82.9,1.15,95.2,94.9,38.2*
COC(=O)CNC(=O)Cc1c(F)cccc1Cl,95.7,99.8,0.44,97.2,95.2,108.1
CS(=O)(=O)N1CCC(C(=O)Nc2ccc3c(c2)OCCO3)CC1,100.1,105.7,-0.04,97.8,97.7,92.7
COC(=O)CSC1=C(C#N)C(c2ccccc2)CC(=O)N1 (stereo not given),68.8,62.7,0.34,82.8,92.8,40.9
COc1ccc(/C=C2\COc3ccccc3C2=O)cc1OC,1.6*,1.1*,nt,nt,nt,nt
NS(=O)(=O)c1ccc(N/N=C2/CCCCC2C2CCCCC2)c([N+](=O)[O-])c1 (stereo not given),1.7*,2.5*,nt,nt,nt,nt
CCC/C=N/NC(=O)c1[nH]c2c([N+](=O)[O-])cccc2c1C,13.1,13.2,nt,nt,nt,nt
Oc1ccc(CN2CCN(Cc3ccccc3)CC2)c2cccnc12,2.4*,2.0*,1.59,105.9,94.8,2.0*
CC(NC(=O)CSc1nc2sc3c(c2c(=O)n1-c1ccccc1)CCCC3)c1ccccc1 (stereo not given),71.4,69.5,-1.95,67.5,92.0,1.9*
C=CCNc1nc(N(c2ccccc2)c2ccccc2)nc(-n2ccnc2)n1,92.7,95.3,-1.36,77.5,88.5,53.7
CC(=O)c1cc(-c2ccccc2)n(CC(=O)N2CCC(N3CCCCC3)CC2)c1C,105.3,102.6,0.26,92.0,102.5,96.3
CCC(c1nnnn1C1CCCCC1)N(Cc1ccco1)Cc1cc2ccc(OC)cc2[nH]c1=O (stereo not given),3.0*,18.2,0.67,53.0,92.8,15.0*
Cc1cc(C)n(-c2ccc(C(=O)N3CCc4ccccc43)cc2)n1,92.0,91.8,0.11,101.1,100.6,64.5
